In ChEMBL document CHEMBL4118228, “Chemical space screening around Phe3 in opioid peptides: Modulating µ versus δ agonism by Suzuki-Miyaura cross-couplings” (Bioorg Med Chem Lett, 2018):
pEC50, pIC50: −log10 of the molar value. Active and inactive are the calls of the source. The calls are words filed in the database; no cut-off is given here. Non-standard residues stand in square brackets, D forms with d. Residues, ends and D or L forms follow the SMILES beside them. Phe(3-Ph) = N[C@@H](Cc1cccc(-c2ccccc2)c1)C(=O)O; Phe(2-Ph) = N[C@@H](Cc1ccccc1-c1ccccc1)C(=O)O; Bip = N[C@@H](Cc1ccc(-c2ccccc2)cc1)C(=O)O; Dmt = Cc1cc(O)cc(C)c1C[C@H](N)C(=O)O

Experiments:
[1] = biological target: Mu-type opioid receptor (Mus musculus, UniProt P42866); test: Displacement of [125I]-DAMGO from mouse Flag-tagged mu-opioid receptor expressed in HEK293 cell membranes after 60 mins by gamma counting
Sequence of Mu-type opioid receptor (Mus musculus, UniProt P42866) (P42866 whole entry): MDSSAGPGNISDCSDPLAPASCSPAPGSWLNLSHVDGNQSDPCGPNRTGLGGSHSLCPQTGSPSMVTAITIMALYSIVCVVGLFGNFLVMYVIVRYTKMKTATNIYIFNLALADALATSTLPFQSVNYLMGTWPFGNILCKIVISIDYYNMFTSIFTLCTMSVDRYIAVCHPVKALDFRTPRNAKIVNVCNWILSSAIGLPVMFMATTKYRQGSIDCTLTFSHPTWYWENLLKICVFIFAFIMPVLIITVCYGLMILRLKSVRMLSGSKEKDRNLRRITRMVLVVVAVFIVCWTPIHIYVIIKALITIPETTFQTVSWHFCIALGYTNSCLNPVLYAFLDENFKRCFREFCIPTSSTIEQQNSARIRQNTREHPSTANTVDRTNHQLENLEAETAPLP

[2] = biological target: T1, Delta-type opioid receptor (Mus musculus, UniProt P32300); test: Displacement of [125I]-Deltorphin 2 from mouse Flag-tagged delta-opioid receptor expressed in HEK293 cell membranes after 60 mins by gamma counting
T1 sequence (P32300 whole entry): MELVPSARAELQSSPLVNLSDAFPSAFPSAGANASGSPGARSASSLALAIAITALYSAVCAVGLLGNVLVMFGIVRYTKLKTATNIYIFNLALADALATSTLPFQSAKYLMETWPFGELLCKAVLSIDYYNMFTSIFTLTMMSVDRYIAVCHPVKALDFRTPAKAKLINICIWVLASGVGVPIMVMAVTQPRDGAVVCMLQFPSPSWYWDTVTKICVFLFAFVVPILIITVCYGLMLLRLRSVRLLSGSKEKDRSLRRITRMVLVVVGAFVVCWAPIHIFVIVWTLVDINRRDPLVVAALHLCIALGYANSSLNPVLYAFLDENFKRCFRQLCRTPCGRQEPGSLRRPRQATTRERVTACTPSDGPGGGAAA

[3] = biological target: T1, Delta-type opioid receptor; test: Agonist activity at delta-opioid receptor in mouse vasa deferens assessed as inhibition of electrically induced contractions; assay type: functional
[4] = biological target: Mu-type opioid receptor (Cavia porcellus, UniProt P97266); test: Agonist activity at mu-opioid receptor in guinea pig ileum assessed as inhibition of electrically induced contractions; assay type: functional
Sequence of Mu-type opioid receptor (Cavia porcellus, UniProt P97266) (P97266 whole entry): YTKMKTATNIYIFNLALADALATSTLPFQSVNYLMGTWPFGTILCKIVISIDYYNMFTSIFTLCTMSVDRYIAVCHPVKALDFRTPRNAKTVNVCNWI

[5] = organism: Mus musculus; test: Selectivity ratio of IC50 for mouse Flag-tagged delta-opioid receptor to IC50 for mouse Flag-tagged mu-opioid receptor
[6] = biological target: Mu-type opioid receptor (Cavia porcellus) (UniProt P97266); test: Antagonist activity at mu-opioid receptor in guinea pig ileum assessed as effect on electrically induced contractions; assay type: functional
Sequence of Mu-type opioid receptor (Cavia porcellus) (P97266 whole entry): as above

[7] = biological target: Delta-type opioid receptor (Mus musculus) (UniProt P32300); test: Partial agonist activity at delta-opioid receptor in mouse vasa deferens assessed as inhibition of electrically induced contractions; assay type: functional
Sequence of Delta-type opioid receptor (Mus musculus) (P32300 whole entry): as the sequence (P32300 whole entry) above

[8] = biological target: Mu-type opioid receptor (Rattus norvegicus, UniProt P33535); test: Agonist activity at rat mu-opioid receptor expressed in HEK293 cells co-expressing Rluc2-EPAC-GFP10 biosenser assessed as inhibition of forskolin-induced cAMP level after 10 mins by fluorescence based assay; assay type: functional, cell-based
Sequence of Mu-type opioid receptor (Rattus norvegicus, UniProt P33535) (P33535 whole entry): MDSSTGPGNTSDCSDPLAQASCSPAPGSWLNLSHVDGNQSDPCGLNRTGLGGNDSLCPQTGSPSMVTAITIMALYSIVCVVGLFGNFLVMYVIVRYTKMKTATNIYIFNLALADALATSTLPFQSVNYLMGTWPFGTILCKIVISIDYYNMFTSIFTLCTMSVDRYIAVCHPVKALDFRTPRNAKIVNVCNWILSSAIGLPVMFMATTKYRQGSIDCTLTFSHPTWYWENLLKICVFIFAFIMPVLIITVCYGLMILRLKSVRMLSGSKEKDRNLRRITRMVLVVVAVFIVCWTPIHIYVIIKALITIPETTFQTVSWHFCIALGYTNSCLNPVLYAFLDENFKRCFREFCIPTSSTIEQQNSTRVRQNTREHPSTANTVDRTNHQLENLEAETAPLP

[9] = biological target: Delta-type opioid receptor (Rattus norvegicus, UniProt P33533); test: Agonist activity at rat delta-opioid receptor expressed in HEK293 cells co-expressing Rluc2-EPAC-GFP10 biosenser assessed as inhibition of forskolin-induced cAMP level after 10 mins by fluorescence based assay; assay type: functional, cell-based
Sequence of Delta-type opioid receptor (Rattus norvegicus, UniProt P33533) (P33533 whole entry): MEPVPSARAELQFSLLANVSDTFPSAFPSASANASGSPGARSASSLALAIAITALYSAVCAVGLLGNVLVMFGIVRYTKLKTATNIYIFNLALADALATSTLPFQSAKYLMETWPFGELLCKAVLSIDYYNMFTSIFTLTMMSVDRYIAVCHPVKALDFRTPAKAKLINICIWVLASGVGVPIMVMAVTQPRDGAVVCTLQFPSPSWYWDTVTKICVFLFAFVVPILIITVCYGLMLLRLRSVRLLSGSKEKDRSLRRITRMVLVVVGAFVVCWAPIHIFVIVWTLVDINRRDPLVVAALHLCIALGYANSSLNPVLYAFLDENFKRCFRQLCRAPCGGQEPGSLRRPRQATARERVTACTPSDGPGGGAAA

[10] = biological target: Mu-type opioid receptor (Rattus norvegicus) (UniProt P33535); test: Potency index, ratio of DAMGO EC50 to compound EC50 for rat mu-opioid receptor expressed in HEK293 cells co-expressing Rluc2-EPAC-GFP10 biosenser by cAMP accumulation assay; assay type: functional, cell-based
Sequence of Mu-type opioid receptor (Rattus norvegicus) (P33535 whole entry): as the sequence (P33535 whole entry) above

[11] = biological target: Mu-type opioid receptor (Cavia porcellus) (UniProt P97266); test: Potency index, ratio of DAMGO IC50 to compound IC50 for mu-opioid receptor in guinea pig ileum
[12] = organism: Rattus norvegicus; test: Antinociceptive activity in Sprague-Dawley rat model of thermal-induced nociception assessed as increase in latency to tail withdrawal at 1 nmol, it measured at every 10 mins for 1 hr by tail flick assay; assay type: functional, organism-based
Outline: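 Compound given intrathecally to rats; tail-flick test measured withdrawal response to a thermal stimulus.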

[13] = organism: Rattus norvegicus; test: Potency index, ratio of antinociceptive activity of DAMGO to antinociceptive activity of compound in Sprague-Dawley rat model of thermal-induced nociception by tail flick assay; assay type: functional
[14] = biological target: Delta-type opioid receptor (Rattus norvegicus) (UniProt P33533); test: Partial agonist activity at rat delta-opioid receptor expressed in HEK293 cells co-expressing Rluc2-EPAC-GFP10 biosenser assessed as inhibition of forskolin-induced cAMP level after 10 mins by fluorescence based assay; assay type: functional, cell-based
Sequence of Delta-type opioid receptor (Rattus norvegicus) (P33533 whole entry): as the sequence (P33533 whole entry) above

Molecule `C=Cc1ccc(C[C@H](NC(=O)[C@@H](CCCNC(=N)N)NC(=O)[C@@H](N)Cc2c(C)cc(O)cc2C)C(=O)NCC(N)=O)cc1` has a pIC50 [1] of 8.74, a pIC50 [2] of 5.85 and a pIC50 [3] of 6.37. The pIC50 [4] was 7.62 and the Ratio IC50 [5] was 777.
In the case of `C=Cc1cccc(C[C@H](NC(=O)[C@@H](CCCNC(=N)N)NC(=O)[C@@H](N)Cc2c(C)cc(O)cc2C)C(=O)NCC(N)=O)c1`, the pIC50 [1] was 9.34, the pIC50 [2] was 6.78 and the pIC50 [3] was 8.01. For the same molecule, the pIC50 [4] was 8.84 and the Ratio IC50 [5] was 359.
`C[C@@H](NC(=O)[C@@H](N)Cc1ccc(O)cc1)C(=O)NCC(=O)N(C)[C@@H](Cc1ccccc1)C(=O)NCCO` [DAMGO] gave a pIC50 [4] of 7.55.
With `Cc1cc(O)cc(C)c1C[C@H](N)C(=O)N[C@H](CCCNC(=N)N)C(=O)N[C@@H](Cc1ccc(-c2ccccc2)cc1)C(=O)NCC(N)=O` (H-[Dmt][dR][Bip]G-NH2) the Ke [6] was 114 nM, the pIC50 [1] was 8.15 and the pIC50 [2] was 7.37. For the same molecule, the Ratio IC50 [5] was 6 and the IC20 [7] was 3090 nM.
`C=Cc1ccccc1C[C@H](NC(=O)[C@@H](CCCNC(=N)N)NC(=O)[C@@H](N)Cc1c(C)cc(O)cc1C)C(=O)NCC(N)=O` gave a pIC50 [1] of 9.33, a pEC50 [8] of 10.92 and a pIC50 [2] of 7.74. The pEC50 [9] was 8.15, the pIC50 [3] was 9.39 and the Ratio EC50 [10] was 20. For the same molecule, the Ratio IC50 [11] was 70, the pIC50 [4] was 9.41 and the Ratio IC50 [5] was 38.
Molecule `Cc1cc(O)cc(C)c1C[C@H](N)C(=O)N[C@H](CCCNC(=N)N)C(=O)N[C@@H](Cc1ccccc1-c1ccsc1)C(=O)NCC(N)=O` has a pIC50 [1] of 8.84, a pEC50 [8] of 10.40 and a pIC50 [2] of 6.20. For the same molecule, the pEC50 [9] was 7.31, the pIC50 [3] was 8.56 and the pIC50 [4] was 8.81. It also gave a Ratio IC50 [5] of 431.
`C=Cc1ccccc1C[C@H](NC(=O)[C@@H](C)NC(=O)[C@@H](N)Cc1c(C)cc(O)cc1C)C(=O)NCC(N)=O` showed a pIC50 [1] of 9.60, a pEC50 [8] of 11.22 and a pIC50 [2] of 8.10. For the same molecule, the pEC50 [9] was 8.24, the pIC50 [3] was 8.55 and the pIC50 [4] was 8.93. It also gave a Ratio IC50 [5] of 32.
`Cc1cc(O)cc(C)c1C[C@H](N)C(=O)N[C@H](CCCNC(=N)N)C(=O)N[C@@H](Cc1ccccc1-c1ccccc1)C(=O)NCC(N)=O` gave a pIC50 [1] of 9.27, a pIC50 [2] of 7.69 and a pIC50 [3] of 8.16. The pIC50 [4] was 8.46 and the Ratio IC50 [5] was 38.
Molecule `Cc1cc(O)cc(C)c1C[C@H](N)C(=O)N[C@H](CCCNC(=N)N)C(=O)N[C@@H](Cc1cccc(-c2ccsc2)c1)C(=O)NCC(N)=O` has a pIC50 [1] of 8.99, a pIC50 [2] of 6.22 and a pIC50 [4] of 7.52. For the same molecule, the Ratio IC50 [5] was 583 and the IC35 [7] was 52.8 nM.
With `Cc1cc(O)cc(C)c1C[C@H](N)C(=O)N[C@H](C)C(=O)N[C@@H](Cc1ccccc1-c1ccccc1)C(=O)NCC(N)=O` (H-[Dmt][dA][Phe(2-Ph)]G-NH2) the Activity [12] was “Active”, the pIC50 [1] was 9.46 and the pEC50 [8] was 9.92. It also gave a pIC50 [2] of 7.70, a pEC50 [9] of 8.31 and a pIC50 [3] of 8.59. The Ratio [13] was 10, the pIC50 [4] was 8.80 and the Ratio IC50 [5] was 57.
`CC(C)[C@H](NC(=O)[C@H](CCC(=O)O)NC(=O)[C@H](Cc1ccccc1)NC(=O)[C@@H](C)NC(=O)[C@@H](N)Cc1ccc(O)cc1)C(=O)N[C@H](C(=O)NCC(=O)O)C(C)C` [DELTORPHIN] gave a pIC50 [1] of 6.20, a pEC50 [9] of 10.00 and a pIC50 [4] of 6.07.
`Cc1cc(O)cc(C)c1C[C@H](N)C(=O)N[C@H](C)C(=O)N[C@@H](Cc1ccccc1-c1ccsc1)C(=O)NCC(N)=O` gave a pIC50 [1] of 6.62, a pEC50 [8] of 7.46 and a pIC50 [2] of 6.16. It also gave a pEC50 [9] of 7.25, a pIC50 [3] of 8.67 and an Emax [14] of 70%. It also gave a pIC50 [4] of 8.90 and a Ratio IC50 [5] of 4.
`CC(C)=Cc1ccccc1C[C@H](NC(=O)[C@@H](CCCNC(=N)N)NC(=O)[C@@H](N)Cc1c(C)cc(O)cc1C)C(=O)NCC(N)=O` was tested, and the Activity [12] was “Active”, the pIC50 [1] was 9.24 and the pEC50 [8] was 10.00. For the same molecule, the pIC50 [2] was 6.23, the pEC50 [9] was 7.71 and the pIC50 [3] was 9.20. The Ratio [13] was 10, the pIC50 [4] was 9.15 and the Ratio IC50 [5] was 1030.
Work on `Cc1cc(O)cc(C)c1C[C@H](N)C(=O)N[C@H](CCCNC(=N)N)C(=O)N[C@@H](Cc1ccc(-c2ccsc2)cc1)C(=O)NCC(N)=O` yielded a Ke [6] of 138 nM, a pIC50 [1] of 8.30 and a pIC50 [2] of 6.51. The Ratio IC50 [5] was 61 and the IC20 [7] was 3960 nM.
With `Cc1cc(O)cc(C)c1C[C@H](N)C(=O)N[C@H](CCCNC(=N)N)C(=O)N[C@@H](Cc1cccc(-c2ccccc2)c1)C(=O)NCC(N)=O` (H-[Dmt][dR][Phe(3-Ph)]G-NH2) the pIC50 [1] was 9.07, the pIC50 [2] was 6.57 and the pIC50 [4] was 7.21. For the same molecule, the Ratio IC50 [5] was 316 and the IC40 [7] was 117 nM.
